Assay [1] addresses T1, Histone deacetylase HD2 (Zea mays) (UniProt Q94F81).
T1 sequence (whole entry): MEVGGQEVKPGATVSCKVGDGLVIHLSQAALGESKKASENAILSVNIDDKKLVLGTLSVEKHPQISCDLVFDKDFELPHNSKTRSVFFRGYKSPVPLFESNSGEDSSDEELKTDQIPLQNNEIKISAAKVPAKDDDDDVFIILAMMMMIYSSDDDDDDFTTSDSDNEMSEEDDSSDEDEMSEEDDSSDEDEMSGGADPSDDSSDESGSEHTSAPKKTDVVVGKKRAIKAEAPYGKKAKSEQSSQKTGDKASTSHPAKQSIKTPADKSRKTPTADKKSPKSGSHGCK
Nature of the assay: Inhibitory activity against maize histone deacetylase 2 at 21.1 uM. The procedure, abridged: (§1)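 Maize HD2 enzyme preincubated at 30 °C, then incubated 30 min with [³H]acetate-prelabeled chicken reticulocyte core histones (10 µL of 2 mg/mL) as substrate. Reaction stopped with 1 M HCl/0.4 M acetate. Released [³H]acetic acid was extracted into ethyl acetate and counted by liquid scintillation. Percent inhibition at one fixed concentration; means of at least three separate experiments. Blank solvent served as negative control.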

The target of assay [2] is T2, Histone deacetylase HD2 (Zea mays, UniProt Q94F81).
T2 sequence (Q94F81 whole entry): T1 sequence (whole entry)
Nature of the assay: Inhibitory concentration against maize histone deacetylase 2. The procedure, abridged: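 Maize HD2 deacetylase assay using [³H]acetate-prelabeled chicken reticulocyte histones (2 mg/mL, 10 µL) at 30 °C for 30 min. Released tritiated acetic acid was extracted with ethyl acetate after HCl/acetate stop, then scintillation counted. IC50 from triple determinations, given as mean ± SD of at least three experiments.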

Assay [3] is described as follows: Inhibitory concentration against maize histone deacetylase 1-A (class IIa HDAC).
A short description of assay [4]: Inhibitory concentration against maize histone deacetylase 1-B (class I HDAC).
The nature of assay [5]: Selectivity for class IIa HDACs as ratio of IC50 for maize histone deacetylase 1-B and 1-A. A digest of the protocol: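 Maize HD1-B (class I homologue) and HD1-A (class IIa homologue) were each assayed on [³H]acetate-prelabeled chicken reticulocyte histones for 30 min at 30 °C. Released [³H]acetate was extracted with ethyl acetate and scintillation counted. IC50s came from dilutions starting at 40 µM, at least three experiments. Selectivity = IC50(HD1-B)/IC50(HD1-A).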

For assay [6], the target named is T1, Histone deacetylase HD2 (Zea mays). Nature of the assay: Inhibitory activity against maize histone deacetylase 2 at 40 uM. The procedure, abridged:
as §1

The target is the same in assay [7]. Nature of the assay: Inhibitory activity against maize histone deacetylase 2 at 24.8 uM. A digest of the protocol:
as §1

The target is the same in assay [8]. The experiment in a line: Inhibitory activity against maize histone deacetylase 2 at 23.6 uM. The procedure, abridged:
as §1

Assay [9] shares this target. The experiment in a line: Inhibitory activity against maize histone deacetylase 2 at 25.2 uM. A digest of the protocol:
as §1

The target is the same in assay [10]. Nature of the assay: Inhibitory activity against maize histone deacetylase 2 at 23.7 uM. A digest of the protocol:
as §1

Assay [11] has the same target. The experiment in a line: Inhibitory activity against maize histone deacetylase 2 at 24.5 uM. The procedure, abridged:
as §1

Assay [12] shares this target. As to conditions: 22.2 uM.
For assay [13] the target is unchanged. The experiment in a line: Inhibitory activity against maize histone deacetylase 2 at 20.6 uM. The procedure, abridged: as §1
For assay [14] the target is unchanged. Nature of the assay: Inhibitory activity against maize histone deacetylase 2 at 23.3 uM. A digest of the protocol:
as §1

Assay [15] has the same target. Nature of the assay: Inhibitory activity against maize histone deacetylase 2 at 20.5 uM. A digest of the protocol:
as §1

Assay [16] shares this target. Nature of the assay: Inhibitory activity against maize histone deacetylase 2 at 26 uM. A digest of the protocol: as §1
Assay [17] shares this target. The experiment in a line: Inhibitory activity against maize histone deacetylase 2 at 20.2 uM. A digest of the protocol: as §1

By inhibition is commonly meant the drop in the measured response relative to a control, in per cent. Read a high inhibition as a strong effect. For orientation: pIC50 means the IC50 on a negative log10 scale, so that one unit is a factor of ten.

The structures appear in SMILES notation. pIC50: −log10 of the molar value.

Compound `Cn1cc(/C=C/C(=O)c2cccc(C(F)(F)F)c2)cc1/C=C/C(=O)NO` registered an inhibition in assay [1] of 46.1%. For the same compound, the negative-log IC50 (pIC50) in assay [2] was 4.31; in assay [3], 5.03; in assay [4] it was 3.80. For the same compound, in assay [5], the SI is 17.1.
Consider `CC(/C=C/C(=O)NO)=C\[C@@H](C)C(=O)c1ccc(N(C)C)cc1` [TRICHOSTATIN], for which the pIC50 was 9.10 in [3] and 9.40 in [4].
Regarding `O=C(CCCCCCC(=O)Nc1ccc([C@H]2O[C@@H](CSc3nc(-c4ccccc4)c(-c4ccccc4)o3)C[C@@H](c3ccc(CO)cc3)O2)cc1)NO` [TUBACIN], the pIC50 is 5.70 in [2], 6.35 in assay [3] and 6.01 in assay [4]. For the same compound, the SI in assay [5] is 2.2. In assay [6], this compound yielded an inhibition of 92.9%.
Turning to `Cc1ccccc1C(=O)/C=C/c1cc(/C=C/C(=O)NO)n(C)c1`, in [7], the inhibition stood at 96%. The pIC50 in assay [3] was 7.22; in assay [4], 6.41. Moreover, the SI in [5] came to 6.5.
`COc1ccc(C(=O)/C=C/c2cc(/C=C/C(=O)NO)n(C)c2)cc1`: the pIC50 in [2] is 6.24; in assay [3] it was 6.10; in [4], 6.10. This compound also showed an inhibition in [8] of 74.2%.
Take `Cn1cc(/C=C/C(=O)c2ccc3ccccc3c2)cc1/C=C/C(=O)NO`: the values for the negative logarithm of the IC50 (pIC50) in assay [2] and in assay [3] were 5.74 and 7.40, respectively. For the same compound, the SI in [5] came to 45. For the same compound, the inhibition in assay [9] amounted to 62.9%.
`COc1ccccc1C(=O)/C=C/c1cc(/C=C/C(=O)NO)n(C)c1`: the pIC50 was 6.60 in assay [2], 6.80 in assay [3] and 6.77 in assay [4]. In assay [8], the inhibition turned out to be 95.7%.
For the compound `CC/C(=C\c1cc(/C=C/C(=O)NO)n(C)c1)C(=O)c1ccccc1`, the negative logarithm of the IC50 (pIC50) in assay [2] was 6.38; in assay [3], 6.66; in assay [4], 5.35. In addition, the inhibition in [10] turned out to be 93%. Further, the SI in [5] is 20.4.
In the case of `Cn1cc(/C=C/C(=O)c2ccccc2F)cc1/C=C/C(=O)NO`, the pIC50 in assay [2] is 5.15; in assay [3] it was 7.00; in assay [4] it was 5.47. For the same compound, the inhibition in assay [11] is 73.9%. For the same compound, in assay [5], the SI was 34.
Consider `Cn1cc(/C=C/C(=O)c2cccc3ccccc23)cc1/C=C/C(=O)NO`, for which the pIC50 in assay [2] was 6.70; in assay [3], 8.00; in [4], 6.48. In addition, in assay [12], the inhibition came to 92%. Also, the SI in assay [5] came out at 33.
On to `Cn1cc(/C=C/C(=O)c2ccc(-c3ccccc3)cc2)cc1/C=C/C(=O)NO`, for which the pIC50 in [2] was 4.58; in [3] it was 5.66; in [4], 4.50. The same compound gave an inhibition in [13] of 34%. Moreover, the SI in [5] is 14.4.
`Cc1cccc(C(=O)/C=C/c2cc(/C=C/C(=O)NO)n(C)c2)c1` gave an inhibition in assay [7] of 72%. Further, the results for the pIC50 in assay [3] and in assay [4] were 6.77 and 5.60, respectively. The SI in [5] is 14.7.
With `Cn1cc(/C=C/C(=O)c2ccccc2Cl)cc1/C=C/C(=O)NO`, the results for the pIC50 in [3] and in [4] were 7.30 and 5.80, respectively. Moreover, the inhibition in assay [14] is 79.1%. Further, the SI in assay [5] came to 32.
For the compound `Cn1cc(/C=C/C(=O)c2cccc(F)c2)cc1/C=C/C(=O)NO`, the pIC50 in assay [2] is 4.66; in assay [3], 6.66; in assay [4], 4.41. The inhibition in assay [11] came out at 56.5%. The SI in assay [5] was 176.
With `Cn1cc(/C=C/C(=O)c2ccccc2Br)cc1/C=C/C(=O)NO`, the negative logarithm of the IC50 (pIC50) in assay [2] was 6.44; in assay [3], 6.68; in assay [4], 6.74. In assay [15], this compound displayed an inhibition of 92.4%.
As for `Cn1cc(/C=C/C(=O)c2ccccc2)cc1/C=C/C(=O)NO`, the pIC50 in [3] was 6.72; in assay [4] it was 6.59. This compound also returned an inhibition in assay [16] of 92.3%.
Take `Cn1cc(/C=C/C(=O)c2ccc(Cl)cc2)cc1/C=C/C(=O)NO`: the pIC50 in assay [3] was 4.73; in [4], 4.53. The same compound gave an inhibition in assay [14] of 45.5%.
In turn, `C/C(=C\c1cc(/C=C/C(=O)NO)n(C)c1)C(=O)c1ccccc1` yielded an inhibition in assay [7] of 89.9%. The pIC50 in assay [2] was 6.17; in assay [3], 6.11; in assay [4], 6.24.
As to `Cn1cc(/C=C/C(=O)c2ccc(Br)cc2)cc1/C=C/C(=O)NO`, the pIC50 in [2] is 4.55; in assay [3], 4.69; in assay [4], 4.61. This compound also registered an inhibition in [15] of 41.7%.
As for `Cn1cc(/C=C/C(=O)c2cccc(OC(F)(F)F)c2)cc1/C=C/C(=O)NO`, the results for the pIC50 in assay [2], in [3] and in assay [4] were 3.75, 4.05 and 3.53, respectively. Also, in assay [17], the inhibition turned out to be 19.5%. Also, the SI in [5] was determined as 3.3.
For `Cn1cc(/C=C/C(=O)c2cccc(Cl)c2)cc1/C=C/C(=O)NO`, the pIC50 in assay [3] is 6.36; in assay [4] it was 4.50. The compound also returned an inhibition in assay [14] of 49%. Moreover, the SI in assay [5] worked out at 71.4.
Turning to `Cn1cc(/C=C/C(=O)c2cccc(Br)c2)cc1/C=C/C(=O)NO`, the figures for the pIC50 in [2], in assay [3] and in assay [4] were 5.68, 5.80 and 5.96, respectively. In addition, the inhibition in assay [15] was 76.8%.
Take `Cn1cc(/C=C/C(=O)c2ccc(F)cc2)cc1/C=C/C(=O)NO`: the pIC50 in [2] was 4.45; in assay [3] it was 4.80; in [4], 4.60. For the same compound, the inhibition in assay [11] is 33.2%.
As to `COc1cccc(C(=O)/C=C/c2cc(/C=C/C(=O)NO)n(C)c2)c1`, the pIC50 in [2] is 6.27; in [3], 6.41; in assay [4], 6.22. Also, in [8], the inhibition was determined as 78.2%.
For `Cc1ccc(C(=O)/C=C/c2cc(/C=C/C(=O)NO)n(C)c2)cc1`, the inhibition in assay [7] was found to be 65%. For the same compound, the pIC50 in [3] is 6.30; in [4] it was 5.32. In addition, in assay [5], the SI was 9.6.

These data come from ChEMBL document CHEMBL1144421, “Class II (IIa)-selective histone deacetylase inhibitors. 1. Synthesis and biological evaluation of novel (aryloxopropenyl)pyrrolyl hydroxyamides” (J Med Chem, 2005).
